In ChEMBL document CHEMBL1154792, “chi-Conopeptide pharmacophore development: toward a novel class of norepinephrine transporter inhibitor (Xen2174) for pain” (J Med Chem, 2009):
Calls of active or inactive are those of the source. Where a SMILES comes first, the peptide text is derived from it. Bridges are numbered along the chain shown (N, C = ends). [ ]: non-standard residue; d: D form. Pro(3S-OH) = O=C(O)[C@H]1NCC[C@@H]1O; pGlu = O=C1CC[C@@H](C(=O)O)N1

Legend:
COS-7 [1] = test: (§1) Displacement of [3H]nisoxetine from rat NET expressed in COS7 cells; assay type: cell-based
[2] = target: T1, Sodium-dependent noradrenaline transporter (Homo sapiens, UniProt P23975); test: Displacement of [3H]nisoxetine from human NET expressed in COS7 cells; assay type: cell-based; details: for Activity: COS-7
T1 sequence (P23975 whole entry): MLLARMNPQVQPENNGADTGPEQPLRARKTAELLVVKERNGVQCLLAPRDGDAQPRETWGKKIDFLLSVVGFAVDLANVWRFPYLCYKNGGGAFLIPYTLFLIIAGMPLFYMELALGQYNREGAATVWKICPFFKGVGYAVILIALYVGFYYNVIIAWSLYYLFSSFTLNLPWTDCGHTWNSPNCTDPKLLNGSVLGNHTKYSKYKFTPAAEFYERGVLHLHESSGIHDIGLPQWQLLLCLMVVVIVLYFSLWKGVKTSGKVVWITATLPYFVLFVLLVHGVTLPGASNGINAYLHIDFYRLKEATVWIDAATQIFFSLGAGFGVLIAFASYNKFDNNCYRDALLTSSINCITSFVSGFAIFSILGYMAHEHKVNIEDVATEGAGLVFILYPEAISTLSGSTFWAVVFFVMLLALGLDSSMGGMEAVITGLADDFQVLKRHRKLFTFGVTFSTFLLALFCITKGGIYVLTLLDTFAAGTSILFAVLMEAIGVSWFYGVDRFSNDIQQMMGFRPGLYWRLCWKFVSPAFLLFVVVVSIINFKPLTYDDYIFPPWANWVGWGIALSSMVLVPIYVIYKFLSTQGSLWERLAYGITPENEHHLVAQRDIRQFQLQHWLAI
How it was run: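 Membranes from COS-7 cells transfected with human NET were incubated with [3H]nisoxetine (4.3 nM) with or without peptide (1 nM to 100 μM, triplicate) for 1 h at RT. Filter-retained radioactivity was counted by liquid scintillation, and values are given as pIC50. Data are means of 2–5 experiments in triplicate; peptide concentration was set by calibrated HPLC at 214 nm.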

Rattus norvegicus [3] = organism: Rattus norvegicus; test: Toxicity in CCI rat pain model assessed as side effects; assay type: organism-based; details: in vivo
How it was run: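 Rats with unilateral sciatic chronic constriction injury received a single intrathecal bolus via an implanted cannula 14 days after surgery, with morphine and vehicle as comparators. Compound-related behavioural observations were recorded alongside von Frey paw-withdrawal testing. Three animals per analogue.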

[4] = as §1; assay type: cell-based; details: cos-7
[5] = target: T1, Sodium-dependent noradrenaline transporter; test: Inhibition of human NET expressed in COS7 cells assessed as inhibition of [3H]norepinephrine uptake at 1 uM; assay type: cell-based; details: COS-7
Rattus norvegicus [6] = test: Antiallodynic activity in CCI rat pain model assessed as efficayin ipsilateral hind paw withdrawal threshold at 1 nM, iv after 3 hrs; assay type: functional, organism-based
How it was run: (§2)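 Unilateral chronic constriction injury of the sciatic nerve in rats. At 14 days post-surgery, a single bolus was given via a chronically implanted intrathecal cannula; morphine and vehicle were comparators. Mechanical allodynia was measured with calibrated von Frey filaments as paw withdrawal threshold in the ipsilateral hindpaw, relative to the pre-dose value. Three animals per analogue; dose chosen from NET potency.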

COS-7 [7] = test: Inhibition of rat NET expressed in COS7 cells assessed as inhibition of [3H]norepinephrine uptake; assay type: cell-based
[8] = target: T1, Sodium-dependent noradrenaline transporter; details: COS-7
Rattus norvegicus [9] = test: Antiallodynic activity in CCI rat pain model assessed as efficayin ipsilateral hind paw withdrawal threshold at 0.2 nM, iv; assay type: functional, organism-based; how it was run: as §2

Compound	Activity (COS-7 [1])	Activity [2]	Activity (Rattus norvegicus [3])	further results
CC(C)C[C@@H]1NC(=O)[C@H](CCCCN)NC(=O)[C@H](Cc2ccc(O)cc2)NC(=O)CNC(=O)[C@@H]2CSSC[C@H](NC1=O)C(=O)N[C@@H](Cc1cnc[nH]1)C(=O)N[C@H](Cc1ccc(O)cc1)C(=O)N[C@H](C(=O)O)CSSC[C@H](NC(=O)[C@@H](NC(=O)CNC(=O)[C@@H]1CCC(=O)N1)C(C)C)C(=O)N2	Active	Active		
CC(C)C[C@@H]1NC(=O)[C@H](CCCCN)NC(=O)[C@H](Cc2ccc(O)cc2)NC(=O)CNC(=O)[C@@H]2CSSC[C@H](NC1=O)C(=O)N[C@@H](Cc1cnc[nH]1)C(=O)N[C@H](CCCCN)C(=O)N[C@H](C(=O)O)CSSC[C@H](NC(=O)[C@@H](NC(=O)CNC(=O)[C@@H]1CCC(=O)N1)C(C)C)C(=O)N2	Active	Active		
CCCC[C@H](N)C(=O)NCC(=O)N[C@H](C(=O)N[C@H]1CSSC[C@@H](C(=O)O)NC(=O)[C@@H]2[C@@H](O)CCN2C(=O)[C@H](Cc2cnc[nH]2)NC(=O)[C@@H]2CSSC[C@H](NC1=O)C(=O)NCC(=O)N[C@@H](Cc1ccc(O)cc1)C(=O)N[C@@H](CCCCN)C(=O)N[C@@H](CC(C)C)C(=O)N2)C(C)C			Toxic	
CC(C)C[C@@H]1NC(=O)[C@H](CCCCN)NC(=O)[C@H](Cc2ccc(O)cc2)NC(=O)CNC(=O)[C@@H]2CSSC[C@H](NC1=O)C(=O)N[C@@H](Cc1cnc[nH]1)C(=O)N1Cc3ccccc3C[C@H]1C(=O)N[C@H](C(=O)O)CSSC[C@H](NC(=O)[C@@H](NC(=O)CNC(=O)[C@@H]1CCC(=O)N1)C(C)C)C(=O)N2	Active	Active		
CC(C)C[C@@H]1NC(=O)[C@H](CCCCN)NC(=O)[C@H](Cc2ccc(O)cc2)NC(=O)CNC(=O)[C@@H]2CSSC[C@H](NC1=O)C(=O)N[C@@H](Cc1cnc[nH]1)C(=O)N1CC[C@H](O)[C@H]1C(=O)N[C@H](C(=O)O)CSSC[C@H](NC(=O)[C@@H](NC(=O)CNC(=O)[C@@H]1CCC(=O)N1)C(C)C)C(=O)N2			Toxic	pIC50 [4]: 6.67; IC50 [2]: 0.182 µM; Activity [5]: Active; Activity (Rattus norvegicus [6]): Active; logEC50 (COS-7 [7]): -6.67; logEC50 [8]: -6.74
CC(C)C[C@@H]1NC(=O)[C@H](CCCCN)NC(=O)[C@H](Cc2ccc(O)cc2)NC(=O)CNC(=O)[C@@H]2CSSC[C@H](NC1=O)C(=O)N[C@@H](Cc1cnc[nH]1)C(=O)N[C@H](CCC(=O)O)C(=O)N[C@H](C(=O)O)CSSC[C@H](NC(=O)[C@@H](NC(=O)CNC(=O)[C@@H]1CCC(=O)N1)C(C)C)C(=O)N2	Active	Active		
CC(C)C[C@@H]1NC(=O)[C@H](CCCCN)NC(=O)[C@H](Cc2ccc(O)cc2)NC(=O)CNC(=O)[C@@H]2CSSC[C@H](NC1=O)C(=O)N[C@@H](Cc1cnc[nH]1)C(=O)N1CC[C@H](O)[C@H]1C(=O)N[C@H](C(=O)O)CSSC[C@H](NC(=O)[C@@H](NC(=O)CNC(=O)[C@H](CC(N)=O)NC(=O)[C@@H](N)Cc1c[nH]c3ccccc13)C(C)C)C(=O)N2			Toxic	
CC(C)C[C@@H]1NC(=O)[C@H](CCCCN)NC(=O)[C@H](Cc2ccc(O)cc2)NC(=O)CNC(=O)[C@@H]2CSSC[C@H](NC1=O)C(=O)N[C@@H](Cc1cnc[nH]1)C(=O)N1CC[C@H](O)[C@H]1C(=O)N[C@H](C(=O)O)CSSC[C@H](NC(=O)[C@@H](NC(=O)CNC(=O)[C@H](N)CC(N)=O)C(C)C)C(=O)N2			Toxic	
CC(C)C[C@@H]1NC(=O)[C@H](CCCCN)NC(=O)[C@H](Cc2ccc(O)cc2)NC(=O)CNC(=O)[C@@H]2CSSC[C@H](NC1=O)C(=O)N[C@@H](Cc1cnc[nH]1)C(=O)N1CC[C@H](O)[C@H]1C(=O)N[C@H](C(=O)O)CSSC[C@H](NC(=O)[C@@H](NC(=O)CNC(=O)[C@H](N)CCCNC(=N)N)C(C)C)C(=O)N2			Toxic	
CC(C)C[C@@H]1NC(=O)[C@H](CCCCN)NC(=O)[C@H](Cc2ccc(O)cc2)NC(=O)CNC(=O)[C@@H]2CSSC[C@H](NC1=O)C(=O)N[C@@H](Cc1cnc[nH]1)C(=O)N1CC[C@H](O)[C@H]1C(=O)N[C@H](C(=O)O)CSSC[C@H](NC(=O)[C@@H](NC(=O)CNC(=O)[C@H](CC(N)=O)NC(=O)[C@@H](N)CCc1ccccc1)C(C)C)C(=O)N2			Toxic	Activity (Rattus norvegicus [9]): Active
CC(C)C[C@@H]1NC(=O)[C@H](CCCCN)NC(=O)[C@H](Cc2ccccc2)NC(=O)CNC(=O)[C@@H]2CSSC[C@H](NC1=O)C(=O)N[C@@H](Cc1cnc[nH]1)C(=O)N1CC[C@H](O)[C@H]1C(=O)N[C@H](C(=O)O)CSSC[C@H](NC(=O)[C@@H](NC(=O)CNC(=O)[C@@H]1CCC(=O)N1)C(C)C)C(=O)N2 ([pGlu]GVCCGFKLCH[Pro(3S-OH)]C-OH; disulfide 4-13, 5-10)		inactive		
CC(C)C[C@@H]1NC(=O)[C@H](CCCCN)NC(=O)[C@H]2CCCN2C(=O)CNC(=O)[C@@H]2CSSC[C@H](NC1=O)C(=O)N[C@@H](Cc1cnc[nH]1)C(=O)N1CC[C@H](O)[C@H]1C(=O)N[C@H](C(=O)O)CSSC[C@H](NC(=O)[C@@H](NC(=O)CNC(=O)[C@@H]1CCC(=O)N1)C(C)C)C(=O)N2		inactive		
COc1ccc(C[C@@H]2NC(=O)CNC(=O)[C@@H]3CSSC[C@H](NC(=O)[C@H](CC(C)C)NC(=O)[C@H](CCCCN)NC2=O)C(=O)N[C@@H](Cc2cnc[nH]2)C(=O)N2CC[C@H](O)[C@H]2C(=O)N[C@H](C(=O)O)CSSC[C@H](NC(=O)[C@@H](NC(=O)CNC(=O)[C@@H]2CCC(=O)N2)C(C)C)C(=O)N3)c(OC)c1		inactive		
